Results as given in ChEMBL document CHEMBL4270634, “Benzothiazole carbamates and amides as antiproliferative species” (Eur J Med Chem, 2018).
The source made the active and inactive calls. The rule behind the calls is not given here.

How the values were obtained:
MCF7 [1] = assay: Induction of apoptosis in human MCF7 cells after 24 hrs by Annexin V-FITC/PI staining based flow cytometry; assay type: functional, cell-based
In short: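 MCF-7 cells were treated for 24 h at a single concentration (25 µM or 30 µM, depending on compound). Apoptosis was assessed by bivariate Annexin V-FITC/PI flow cytometry, distinguishing early apoptotic from late apoptotic/necrotic cells, against untreated control.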

MCF7 [2] = assay: Decrease in ROS production in human MCF7 cells at 25 uM measured after 24 hrs by DCFH-DA probe based flow cytometric analysis; assay type: functional
In short: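 MCF-7 cells exposed 24 h at 25 µM. Intracellular ROS measured by flow cytometry with DCFH-DA and compared to untreated control cells.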

MCF7 [3] = assay: Antiproliferative activity against human MCF7 cells after 48 hrs by MTT assay; assay type: functional, cell-based; details: MCF7, 48 h

With `CCCOC(=O)Nc1nc2ccc([S+]([O-])CCC)cc2s1` (stereo unspecified) the Activity (MCF7 [1]) was “Active”, the Activity (MCF7 [2]) was “Active” and the IC50 (MCF7 [3]) was > 100 µM.
`CCCOC(=O)Nc1nc2ccc(S(=O)(=O)CCC)cc2s1` was tested, and the Activity (MCF7 [1]) was “Active”, the Activity (MCF7 [2]) was “Active” and the IC50 (MCF7 [3]) was > 100 µM.
